{"source": "paper PMC7704123", "about": "(Journal of natural products, 2020)", "assay_type_in_all_cases": "cell-based, human", "key": {"[1]": {"system": "mTORC1 signaling in MDA-MB-453 cells", "assay": "Immunoblotting of mTORC1 signaling pathway", "settings": "immunoblot", "how_it_was_run": "(§1)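 Cells (IMEM, 5% FBS) exposed to 100 nM test compound, 100 nM oligomycin, 10 nM rapamycin or DMSO vehicle for 2, 6 or 18 h. Scraped whole-cell lysates with PMSF, Na3VO4 and protease inhibitors; 10 μg protein per lane on 10% Bis-Tris SDS-PAGE, PVDF transfer. Blots probed for phospho/total AKT S473, mTOR S2448, S6K T389, RPS6 S235/236, 4E-BP1 T37/46 and GAPDH; IRDye infrared detection; two independent experiments.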"}, "[2]": {"system": "mTORC1 signaling in MDA-MB-231 cells", "assay": "Immunoblotting of mTORC1 signaling pathway", "settings": "immunoblot", "how_it_was_run": "as §1"}, "[3]": {"system": "MDA-MB-453 and SUM185PE cells", "assay": "SRB assay, LAR subtype TNBC cell lines taken together", "settings": "MDA-MB-453 and SUM185PE versus MDA-MB-231, HCC1806 and HCC70, Figure 7C", "how_it_was_run": "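Cells seeded at predetermined densities, left to adhere, then given test compound or DMSO vehicle for 48 h. Fixed, stained with sulforhodamine B, absorbance read at 560 nm. MDA-MB-453, MDA-MB-231 and SUM185PE were grown in IMEM with 5% FBS; HCC1806 and HCC70 in RPMI-1640 with 5% FBS. Proliferation taken relative to vehicle; GI50 by non-linear regression; three independent experiments, each in triplicate.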"}, "[4]": {"settings": "100 nM oligomycin, 2, 6 or 18 h"}}}
{"smiles": "CO[C@H]1C[C@@H]2CC[C@@H](C)[C@@](O)(O2)C(=O)C(=O)N2CCCC[C@H]2C(=O)O[C@H]([C@H](C)C[C@@H]2CC[C@@H](O)[C@H](OC)C2)CC(=O)[C@H](C)/C=C(\\C)[C@@H](O)[C@@H](OC)C(=O)[C@H](C)C[C@H](C)/C=C/C=C/C=C/1C", "note": "[Rapamycin]", "values": [{"measurement": "mTOR signaling", "setting": "[1]; 10 nM rapamycin, 2, 6 or 18 h", "value": "inhibited mTOR signaling in both cell lines"}, {"measurement": "mTOR signaling", "setting": "[2]; 10 nM rapamycin, 2, 6 or 18 h", "value": "inhibited mTOR signaling in both cell lines"}]}
{"smiles": "CC[C@H]1/C=C/C=C/C[C@@H](C)[C@H](O)[C@@](C)(O)C(=O)[C@@H](C)[C@H](O)[C@@H](C)C(=O)[C@@H](C)[C@H](O)[C@@H](C)/C=C/C(=O)O[C@@H]2[C@H](C)[C@H](CC1)O[C@]1(CC[C@H](C)[C@H](C[C@@H](C)O)O1)[C@H]2C", "note": "[oligomycin]", "values": [{"measurement": "mTOR activity (RPS6 and S6K phosphorylation)", "setting": "[1]; [4]", "value": "selectively inhibited mTOR activity"}, {"measurement": "mTOR activity (RPS6 and S6K phosphorylation)", "setting": "[2]; [4]", "value": "but not in the resistant MDA-MB-231 cells"}, {"measurement": "growth of LAR cells as compared to other TNBC cell lines", "setting": "[3]", "value": "selectively inhibited the growth"}]}
